Measurements reported in ChEMBL document CHEMBL4017498, “Pilot in Vivo Structure-Activity Relationship of Dihydromethysticin in Blocking 4-(Methylnitrosamino)-1-(3-pyridyl)-1-butanone-Induced O6-Methylguanine and Lung Tumor in A/J Mice” (J Med Chem, 2017).
Values belong to the molecule of their own block, whether it stands above or below them.

Assays:
Mus musculus [1] = assay: Reduction in NNK-induced O6-methylguanine DNA adduct formation in A/J mouse lung at 200 ppm administered with AIN-93 G powder for 7 days followed by NNK-induction on day 7 post dose measured after 4 hrs by LC-ESI-MS/MS method relative to control; type: functional; design: scale not given: the % may be the effect or the level left
How it was run: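 Female A/J mice (6–7 weeks, one-week acclimation) fed AIN-93G powdered diet with 200 ppm compound from Day 0 (ethanol-processed diet for controls; n=3 per treatment, n=6 NNK control). Single i.p. NNK, 100 mg/kg in saline, on Day 7; lungs collected 4 h later. DNA isolated from half lung; O6-mG quantified by LC-MS/MS. Mean ± SD; one-way ANOVA with Dunnett's test versus NNK control.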

Mus musculus [2] = assay: Toxicity in NNK-induced long-term lung adenoma A/J mouse model assessed as effect on body weight at 25 ppm administered with AIN-M powder […] followed by NNK induction on day 7 at 100 mg/kg during compound dosing and […] at 67 mg/kg post last dose measured every once a week during compound dosing; type: organism-based; conditions: in vivo, po
How it was run: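 Female A/J mice fed AIN-93G diet with compound at 25 ppm. NNK given i.p. at 100 mg/kg on Day 7 and 67 mg/kg on Day 14. Treated diet ended 24 h after the last NNK, followed by AIN-M diet. Bodyweight recorded once weekly and food intake twice weekly through Day 119.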

Mus musculus [3] = assay: Toxicity in NNK-induced long-term lung adenoma A/J mouse model assessed as effect on liver weight at 25 ppm administered with AIN-M powder […] followed by NNK induction on day 7 at 100 mg/kg during compound dosing and […] post last dose measured after day 119; type: organism-based; conditions: in vivo, po
How it was run: (§1)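 Female A/J mice fed AIN-93G diet with compound at 25 ppm. NNK given i.p. at 100 and 67 mg/kg on Day 7 and Day 14. Switched to AIN-M diet 24 h after the last NNK. On Day 119, mice were weighed, euthanized with CO2, and livers excised and weighed. Relative liver weight is liver weight divided by bodyweight for each mouse.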

Mus musculus [4] = assay: Toxicity in NNK-induced long-term lung adenoma A/J mouse model assessed as effect on liver weight at 25 ppm administered with AIN-M powder for […] followed by NNK induction on day 7 at 100 mg/kg during compound dosing and […] post last dose measured after day 119 relative to body weight; type: organism-based; conditions: in vivo, po; how it was run: as §1
Mus musculus [5] = assay: Reduction in NNK-induced long-term lung adenoma formation in A/J mouse at 25 ppm administered with AIN-M powder […] followed by NNK induction on day 7 at 100 mg/kg during compound dosing and […] post last dose measured after day 119 relative to control; type: functional; design: scale not given: the % may be the effect or the level left
How it was run: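 Female A/J mice fed AIN-93G powder diet with compound at 25 ppm (added in ethanol, vacuum-dried, dose checked by HPLC). NNK in saline given i.p. at 100 and 67 mg/kg on Day 7 and Day 14. Treated diet stopped 24 h after the last NNK, then AIN-M diet. On Day 119, surface lung adenomas were counted blinded by a pathologist. Mean ± SD; one-way ANOVA with Dunnett's test vs NNK control.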

[6] = Drug level in mouse liver microsomes treated with (+)DHM assessed as CYP450-mediated compound formation by LC-MS/MS method; type: ADME
Liver [7] = assay: Drug level in mouse liver microsomes treated with (+)DHM by LC-MS/MS method; type: ADME, microsome
Liver [8] = assay: Drug metabolism in mouse liver microsomes assessed as 7-(benzo[d][1,3]dioxol-5-yl)-5-hydroxy-3-methoxyhept-2-enoic acid formation by LC-MS/MS method; type: ADME, microsome
[9] = Drug metabolism in mouse liver microsomes assessed as CYP450-mediated 7-(3,4-dihydroxyphenyl)-5-hydroxy-3-methoxyhept-2-enoic acid formation by LC-MS/MS method; type: ADME

Compound: COC1=CC(=O)OC(CCc2ccc3c(c2)CCC3)C1 (stereo not given)
Activity (Mus musculus [1]): 29.6%
Activity (Mus musculus [2]): Non-Toxic
Activity (Mus musculus [3]): Non-Toxic
Activity (Mus musculus [4]): Non-Toxic
Activity (Mus musculus [5]): 10.1%

Drug metabolism [6]: Metabolite_Detected
Compound: CO/C(=C/C(=O)O)CC(O)CCc1ccc(O)c(O)c1 (stereo not given)

Compound: COC1=CC(=O)CC(CCc2ccc3c(c2)CCC3)C1 (stereo not given)
Activity (Mus musculus [1]): 11.8%

Compound: COC1=CC(=O)CC(CCc2ccc3c(c2)OCO3)C1 (stereo not given)
Activity (Mus musculus [1]): 63.8%
Activity (Mus musculus [2]): Non-Toxic
Activity (Mus musculus [3]): Non-Toxic
Activity (Mus musculus [4]): Non-Toxic
Activity (Mus musculus [5]): 89.4%

Drug metabolism (Liver [7]): Metabolite_Detected
Compound: CO/C(=C/C(=O)O)CC(O)CCc1ccc2c(c1)OCO2 (stereo not given)

Compound: COC1=CC(=O)OC(CCc2ccccc2)C1 (racemic)
Activity (Mus musculus [1]): 16.4%
Activity (Mus musculus [2]): Non-Toxic
Activity (Mus musculus [3]): Non-Toxic
Activity (Mus musculus [4]): Non-Toxic
Activity (Mus musculus [5]): 6.3%

Compound: COC1=CC(=O)OC(CCc2ccc3c(c2)OCO3)C1 (racemic)
Activity (Mus musculus [1]): 72.3%
Activity (Mus musculus [2]): Non-Toxic
Activity (Mus musculus [3]): Non-Toxic
Activity (Mus musculus [4]): Non-Toxic
Activity (Mus musculus [5]): 94.2%

Compound: COC1=CC(=O)O[C@@H](CCc2ccc3c(c2)OCO3)C1 [DIHYDROMETHYSTICIN]
Drug metabolism (Liver [8]): Metabolite_Detected
Drug metabolism [9]: Metabolite_Detected
